ChEMBL document CHEMBL1129239, “Synthesis and structure--activity relationships of fused imidazopyridines: a new series of benzodiazepine receptor ligands” (J Med Chem, 1996)
Activity calls are given as the source filed them. The calls are words filed in the database; no cut-off is given here.

Experiments:
Mus musculus [1] = assay: Inverse agonist activity was evaluated by mouse pentylenetetrazole (PTZ) proconvulsant activity test; by administering 75 mg/kg convulsive dose of PTZ, 1 hr after oral administration of test compound; type: functional
Outline: (§1)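 Male mice, 8-16 per group. Test compound given po, followed 1 h later by a subconvulsive dose of PTZ (75 mg/kg sc). Tonic convulsions and death were scored over a 2-h observation.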

Mus musculus [2] = assay: Inverse agonist activity was evaluated by mouse pentylenetetrazole (PTZ) proconvulsant activity test; by peroral administration of 90 mg/kg convulsive dose of PTZ.; type: functional; details: route oral
[3] = target: GABA-A receptor; anion channel; assay: Displacement of [3H]diazepam from rat cerebral cortex benzodiazepine receptor; type: tissue-based
Mus musculus [4] = species: Mus musculus; assay: Activity in mouse pentylenetetrazole convulsant test.; type: functional
Outline: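 Male mice, 8-16 per group. Test compound dosed orally 1 h before sc PTZ, either a convulsive 125 mg/kg (protection) or a subconvulsive 75 or 90 mg/kg (potentiation). Animals were watched 2 h for tonic convulsions and death. ED50 came from probit analysis.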

Mus musculus [5] = assay: Agonist activity was evaluated by mouse pentylenetetrazole (PTZ) convulsant test; inactive to 10 mg/kg administered intravenously; type: functional, organism-based; set-up: dose 10 mg/kg
Mus musculus [6] = assay: Inverse agonist activity was evaluated by Mouse pentylenetetrazole (PTZ) proconvulsant activity test; by peroral administration of 90 mg/kg convulsive dose of PTZ; inactive to 10 mg/kg administered intravenously; type: functional, organism-based
Mus musculus [7] = assay: Inverse agonist activity was evaluated by mouse pentylenetetrazole (PTZ) proconvulsant activity test at 10 mg/kg by peroral administration of 90 mg/kg convulsive dose of PTZ.; type: functional
Mus musculus [8] = assay: Inverse agonist activity was evaluated by Mouse pentylenetetrazole (PTZ) proconvulsant activity test 9.76-20.68 mg/kg by peroral administration of 90 mg/kg convulsive dose of PTZ.; type: functional; details: route oral
Mus musculus [9] = assay: Inverse agonist activity was evaluated by Mouse pentylenetetrazole (PTZ) proconvulsant activity test at 50 mg/kg by administering 75 mg/kg convulsive dose of PTZ, 1 hr after oral administration of test compound; type: functional; outline: as §1
Mus musculus [10] = assay: Inverse agonist activity was evaluated by Mouse pentylenetetrazole (PTZ) proconvulsant activity test; by peroral administration of 90 mg/kg convulsive dose of PTZ.; type: functional; details: route oral
Mus musculus [11] = assay: Inverse agonist activity was evaluated by Mouse pentylenetetrazole (PTZ) proconvulsant activity test; by administering 75 mg/kg convulsive dose of PTZ, 1 hr after oral administration of test compound; type: functional; outline: as §1
Mus musculus [12] = assay: Agonist activity was evaluated by mouse pentylenetetrazole (PTZ) convulsant test after p.o. administration; details: po
Mus musculus [13] = assay: Inverse agonist activity was evaluated by mouse pentylenetetrazole (PTZ) proconvulsant activity test; by peroral administration of 90 mg/kg convulsive dose of PTZ; inactive to 10 mg/kg administered intravenously; type: functional, organism-based
Mus musculus [14] = assay: Inverse agonist activity was evaluated by Mouse pentylenetetrazole (PTZ) proconvulsant activity test at 14.6-34.51 mg/kg by peroral administration of 90 mg/kg convulsive dose of PTZ.; type: functional; details: route oral
Mus musculus [15] = assay: Inverse agonist activity was evaluated by Mouse pentylenetetrazole (PTZ) proconvulsant activity test at 25.87-58.54 mg/kg by administering 75 mg/kg convulsive dose of PTZ, 1 hr after oral administration of test compound; type: functional; outline: as §1
Mus musculus [16] = assay: Inverse agonist activity was evaluated by Mouse pentylenetetrazole (PTZ) proconvulsant activity test; at 3.64-18.28 mg/kg by peroral administration of 90 mg/kg convulsive dose of PTZ.; type: functional; details: route oral
Mus musculus [17] = assay: Inverse agonist activity was evaluated by Mouse pentylenetetrazole (PTZ) proconvulsant activity test at 11.71-22.28 mg/kg by administering 75 mg/kg convulsive dose of PTZ, 1 hr after oral administration of test compound; type: functional; outline: as §1
Mus musculus [18] = assay: Inverse agonist activity was evaluated by Mouse pentylenetetrazole (PTZ) proconvulsant activity test at 22.39-75 mg/kg by peroral administration of 90 mg/kg convulsive dose of PTZ.; type: functional; details: route oral
Mus musculus [19] = assay: Inverse agonist activity was evaluated by mouse pentylenetetrazole (PTZ) proconvulsant activity test at 6.7-16.7 mg/kg by peroral administration of 90 mg/kg convulsive dose of PTZ; type: functional; details: route oral
Mus musculus [20] = assay: Inverse agonist activity was evaluated by mouse pentylenetetrazole (PTZ) proconvulsant activity test; by administering 75 mg/kg convulsive dose of PTZ, 1 hr after oral administration of test compound; In active to 10 iv; type: functional, organism-based; set-up: dose 75 mg/kg; outline: as §1
Mus musculus [21] = assay: Inverse agonist activity was evaluated by Mouse pentylenetetrazole (PTZ) proconvulsant activity test; at 7.7-119.81 mg/kg by peroral administration of 90 mg/kg convulsive dose of PTZ.; type: functional; details: route oral
Mus musculus [22] = assay: Inverse agonist activity was evaluated by Mouse pentylenetetrazole (PTZ) proconvulsant activity test at 28.18 mg/kg by administering 75 mg/kg convulsive dose of PTZ, 1 hr after oral administration of test compound; type: functional; outline: as §1
Mus musculus [23] = assay: Inverse agonist activity was evaluated by Mouse pentylenetetrazole (PTZ) proconvulsant activity test at 3.53-11.93 mg/kg by peroral administration of 90 mg/kg convulsive dose of PTZ.; type: functional; details: route oral
Mus musculus [24] = assay: Inverse agonist activity was evaluated by Mouse pentylenetetrazole (PTZ) proconvulsant activity test at 4.54-12.28 mg/kg by administering 75 mg/kg convulsive dose of PTZ, 1 hr after oral administration of test compound; type: functional; outline: as §1

Row | SMILES | Ki [3] | ED50 (Mus musculus [4]) | also measured
1 | c1cc(-c2nc3c4c(ncc3[nH]2)CCC4)no1 | 5.3 nM | – | ED50 (Mus musculus [1]): 9.22 mg/kg; ED50 (Mus musculus [2]): 4.72 mg/kg
2 | Cc1cc(-c2nc3c4c(ncc3[nH]2)CCCC4)on1 | 2.2 nM | 8.12 mg/kg | –
3 | CCc1cc(-c2nc3c(cnc4ccccc43)[nH]2)on1 | 1.2 nM | 13.5 mg/kg | –
4 | Cc1cc(-c2nc3c(cnc4ccccc43)[nH]2)on1 | 0.9 nM | 5.89 mg/kg | –
5 | Cc1cc(-c2nc3c4c(ncc3[nH]2)CCCCC4)on1 | 15.6 nM | 12.4 mg/kg | –
6 | Fc1ccc2c3nc(-c4ccon4)nc-3c[nH]c2c1 | 0.9 nM | 39.9 mg/kg | –
7 | Cc1cc(-c2nc3c(cnc4cc(Cl)ccc43)[nH]2)on1 | 18.8 nM | 29.8 mg/kg | –
8 | c1cc(-c2nc3c4c(ncc3[nH]2)CCCCC4)no1 | 5.2 nM | – | ED50 (Mus musculus [5]): inactive; Animals affected (Mus musculus [6]): inactive
9 | Cc1cc(-c2nc3c4c(ncc3[nH]2)CCC4)on1 | 14.6 nM | 5.97 mg/kg | –
10 | Fc1cccc2c1ncc1[nH]c(-c3ccon3)nc12 | 40 nM | – | Animals affected (Mus musculus [7]): 37.5%
11 | Cc1cc(-c2nc3c(cnc4cc(F)ccc43)[nH]2)on1 | 1.4 nM | 5.15 mg/kg | –
12 | c1ccc(-c2nc3c(cnc4ccccc43)[nH]2)cc1 | 22 nM | – | –
13 | Clc1ccc(-c2nc3c(cnc4ccccc43)[nH]2)cc1 | 270 nM | – | –
14 | Clc1ccc2[nH]cc3nc(-c4ccon4)nc-3c2c1 | 0.8 nM | – | ED50 (Mus musculus [8]): 14.2 mg/kg; Animals affected (Mus musculus [9]): 25%
15 | c1cc(-c2nc3c[nH]c4c(c-3n2)COCC4)no1 | 2.7 nM | – | ED50 (Mus musculus [10]): 19.6 mg/kg; ED50 (Mus musculus [11]): 25 mg/kg
16 | CN1C(=O)CN=C(c2ccccc2)c2cc(Cl)ccc21 [DIAZEPAM] | – | – | ED50 (Mus musculus [12]): 0.67 mg/kg
17 | Cc1cc(-c2nc3c4c(ncc3[nH]2)CCOC4)on1 | 3.3 nM | 11.2 mg/kg | –
18 | Cc1cc(-c2nc3c(cnc4cccc(F)c43)[nH]2)on1 | 4.9 nM | 4.86 mg/kg | –
19 | c1cc(-c2nc3c4c(ncc3[nH]2)CCCC4)no1 | 1.2 nM | – | ED50 (Mus musculus [5]): inactive; Animals affected (Mus musculus [13]): inactive
20 | c1csc(-c2nc3c[nH]c4ccccc4c-3n2)c1 | 1.7 nM | – | –

Row | SMILES | Ki [3] | ED50 (Mus musculus [4]) | also measured
21 | Cc1cc(-c2nc3c(cnc4ccccc43)[nH]2)cs1 | 4.5 nM | – | –
22 | Cc1cc(-c2nc3c(cnc4c(F)cccc43)[nH]2)on1 | 302 nM | – | ED50 (Mus musculus [5]): inactive
23 | O=C1C2C=Nc3ccccc3C2=NN1c1ccccc1 (stereo not given) [CGS-8216] | – | – | ED50 (Mus musculus [11]): 25 mg/kg
24 | Cc1cc(-c2nc3c(cnc4c(Cl)cccc43)[nH]2)on1 | – | – | ED50 (Mus musculus [5]): inactive; Animals affected (Mus musculus [6]): inactive
25 | Fc1cccc2[nH]cc3nc(-c4ccon4)nc-3c12 | 3.4 nM | – | ED50 (Mus musculus [14]): 21.2 mg/kg; ED50 (Mus musculus [15]): 35.7 mg/kg
26 | COc1ccc2[nH]cc3nc(-c4cc(C)no4)nc-3c2c1 | 0.9 nM | 21.6 mg/kg | –
27 | COc1ccc2c3nc(-c4ccon4)nc-3c[nH]c2c1 | 7.2 nM | – | ED50 (Mus musculus [16]): 8.77 mg/kg; ED50 (Mus musculus [17]): 16.2 mg/kg
28 | COc1ccc2[nH]cc3nc(-c4ccon4)nc-3c2c1 | 0.5 nM | – | Animals affected (Mus musculus [9]): 25%; ED50 (Mus musculus [18]): 31.5 mg/kg
29 | Clc1cccc2c1ncc1[nH]c(-c3ccon3)nc12 | 524 nM | – | ED50 (Mus musculus [5]): inactive; Animals affected (Mus musculus [13]): inactive
30 | c1ccc2c(c1)ncc1[nH]c(-c3ccno3)nc12 | 1 nM | – | ED50 (Mus musculus [5]): inactive; ED50 (Mus musculus [11]): 1.94 mg/kg; ED50 (Mus musculus [6]): inactive
31 | c1ccc2c(c1)ncc1[nH]c(-c3ccon3)nc12 | 0.6 nM | – | ED50 (Mus musculus [19]): 10.1 mg/kg; ED50 (Mus musculus [20]): inactive
32 | COc1ccc2c3nc(-c4cc(C)no4)nc-3c[nH]c2c1 | 9.5 nM | – | ED50 (Mus musculus [5]): inactive; ED50 (Mus musculus [11]): 46.2 mg/kg; Animals affected (Mus musculus [6]): inactive
33 | Cc1cc(-c2nc3c(cnc4ccc(F)cc43)[nH]2)on1 | 1.1 nM | 5.41 mg/kg | –
34 | Cc1cc(-c2nc3c(cnc4ccc(Cl)cc43)[nH]2)on1 | 0.5 nM | 10.6 mg/kg | –
35 | Clc1ccc2c3nc(-c4ccon4)nc-3c[nH]c2c1 | 3.5 nM | 27.2 mg/kg | –
36 | CCc1cc(-c2nc3c(cnc4ccccc43)[nH]2)no1 | 1.1 nM | 19.2 mg/kg | –
37 | Fc1ccc2[nH]cc3nc(-c4ccon4)nc-3c2c1 | 0.8 nM | – | ED50 (Mus musculus [21]): 16.5 mg/kg; ED50 (Mus musculus [22]): 64.1 mg/kg
38 | Clc1cccc2[nH]cc3nc(-c4ccon4)nc-3c12 | 7.8 nM | – | ED50 (Mus musculus [23]): 5.95 mg/kg; ED50 (Mus musculus [24]): 7.21 mg/kg
39 | Cc1cc(-c2nc3c(cnc4cccc(Cl)c43)[nH]2)on1 | 13.7 nM | 8.53 mg/kg | –
40 | Cc1cc(-c2nc3c(cnc4ccccc43)[nH]2)no1 | 0.9 nM | 16.4 mg/kg | –
